Data taken from ChEMBL document CHEMBL1649090, “Discovery of (7R)-14-cyclohexyl-7-{[2-(dimethylamino)ethyl](methyl) amino}-7,8-dihydro-6H-indolo[1,2-e][1,5]benzoxazocine-11-carboxylic acid (MK-3281), a potent and orally bioavailable finger-loop inhibitor of the hepatitis C virus NS5B polymerase” (J Med Chem, 2011).
Calls of active or inactive are those of the source. No cut-off for these calls is given here.

Columns and labels:
[1] = Plasma protein binding in rat; type: ADME, cell-free; details: read-out: PPB (converted)
Hepatitis C virus [2] = assay: Antiviral activity against HCV2a; type: functional, organism-based, Hepacivirus hominis; details: genotype 2a
[3] = Plasma protein binding in dog; type: ADME, cell-free, Canis lupus familiaris; details: read-out: PPB (converted)
[4] = AUC in Sprague-Dawley rat at 3 mg/kg, po; type: ADME, organism-based; set-up: dose 3 mg/kg, route oral; details: plasma
Summary of the method: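 Single-dose rat PK with the compound given as its TFA salt to Sprague-Dawley rats (n = 3) in DMSO/PEG400/water 20%/60%/20%. Dosing was 3 mg/kg iv and 3 mg/kg po.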

[5] = Terminal half life in dog at 1 mg/kg, iv and 2 mg/kg, po; type: ADME, organism-based, Canis lupus familiaris; details: in vivo
Summary of the method: (§1)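 Single iv and single oral doses, given as the bis-HCl salt, in rat, dog and rhesus, n = 3 per species (dog oral n = 2). The iv vehicle was DMSO/PEG400/water 20%/60%/20%. Oral vehicle was PEG400 for rat and dog and PEG400/water 70%/30% for rhesus. Values are mean ± SD.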

[6] = Intrinsic clearance in human liver microsomes assessed per mg of protein presence of UDPGA; type: ADME, Microsome
Hepatitis C virus [7] = assay: Antiviral activity against HCV1b infected in humanized uPA+/+-SCID mouse assessed as reduction of plasma viral RNA level at 50 mg/kg, ip bid for 4 days; type: functional, Hepacivirus hominis; details: route intraperitoneal
Summary of the method: (§2)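 Three chimeric uPA+/+-SCID mice with human hepatocytes, infected with genotype 1b HCV, received the dose intraperitoneally twice daily for 4 days in PEG400/water 30%/70%. Three vehicle-only mice were dosed for four days as controls. Plasma HCV RNA change is reported per animal and as mean, in log10 (lower limit 315 IU/mL). Follow-up ran to day 21. Plasma trough drug was measured 12 h after the last dose.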

Hepatitis C virus [8] = assay: Antiviral activity against HCV1b infected in humanized uPA+/+-SCID mouse assessed as reduction of viremia at 50 mg/kg, ip bid for 4 days; type: functional, Hepacivirus hominis; details: route intraperitoneal; summary of the method: as §2
[9] = Cmax in dog at 1 mg/kg, iv and 2 mg/kg, po; type: ADME, organism-based, Canis lupus familiaris; details: in vivo
Summary of the method: (§3)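 Single-dose PK of the bis-HCl salt, n = 3 per species (dog po n = 2). Intravenous doses: rat 3, dog 1, rhesus 2 mg/kg, in DMSO/PEG400/water 20%/60%/20%. Oral doses: rat 3, dog 2, rhesus 4 mg/kg, in PEG400 for rat and dog and PEG400/water 70%/30% for rhesus.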

[10] = Volume of distribution at steady state in dog at 1 mg/kg, iv and 2 mg/kg, po; type: ADME, organism-based, Canis lupus familiaris; details: in vivo, read-out: Vdss; summary of the method: as §1
Hepatitis C virus [11] = assay: Antiviral activity against HCV1b infected in human Huh-7 cells assessed as inhibition of viral RNA replication after 96 hrs by ELISA assay in presence of 50% normal human serum; type: functional, organism-based, Hepacivirus hominis; details: genotype 1b, Huh-7, 96 h
[12] = target: T1, Nuclear receptor subfamily 1 group I member 2 (Homo sapiens, UniProt O75469); assay: Inhibition of PXR activation up to 50 uM
T1 sequence (O75469 whole entry): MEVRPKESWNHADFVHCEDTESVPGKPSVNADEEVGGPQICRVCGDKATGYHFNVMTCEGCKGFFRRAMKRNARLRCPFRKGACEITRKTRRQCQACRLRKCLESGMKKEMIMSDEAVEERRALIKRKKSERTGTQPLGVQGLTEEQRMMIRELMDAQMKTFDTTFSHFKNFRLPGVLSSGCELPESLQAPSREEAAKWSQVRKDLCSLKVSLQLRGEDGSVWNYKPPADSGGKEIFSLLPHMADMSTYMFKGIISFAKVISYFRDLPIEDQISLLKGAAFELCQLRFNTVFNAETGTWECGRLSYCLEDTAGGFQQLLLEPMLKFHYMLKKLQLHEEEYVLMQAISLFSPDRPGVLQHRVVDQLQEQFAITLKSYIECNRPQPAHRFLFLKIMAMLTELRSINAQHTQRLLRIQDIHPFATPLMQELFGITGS

[13] = Volume of distribution at steady state in Sprague-Dawley rat at 3 mg/kg, iv and 3 mg/kg, po; type: ADME, organism-based; details: in vivo, read-out: Vdss; summary of the method: as §1
[14] = Plasma concentration in HCV1b infected humanized uPA+/+-SCID mouse at 10 mg/kg, ip bid for 4 days measured 12 hrs after last post dose; type: ADME, organism-based; set-up: dose 10 mg/kg, route intraperitoneal
Summary of the method: (§4)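 Three humanized uPA+/+-SCID mice infected with genotype 1b HCV received 10 or 50 mg/kg ip twice daily for 4 days, in PEG400/water 30%/70%. Trough plasma concentration was taken 12 h after the last dose.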

[15] = Plasma concentration in SCID mouse at 50 mg/kg, ip bid for 5 days measured 12 hrs after last post dose; type: ADME, organism-based; set-up: dose 50 mg/kg, route intraperitoneal
Summary of the method: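 SCID mice (n = 3) were given 50 mg/kg by intraperitoneal injection twice daily for five consecutive days. Plasma compound level was measured 12 h after the last dose.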

[16] = Volume of distribution at steady state in rhesus monkey at 2 mg/kg, iv and 4 mg/kg, po; type: ADME, organism-based, Macaca mulatta; details: in vivo, read-out: Vdss; summary of the method: as §1
[17] = Clearance in dog at 1 mg/kg, iv and 2 mg/kg, po; type: ADME, organism-based, Canis lupus familiaris; details: in vivo; summary of the method: as §3
[18] = target: DNA polymerase beta (Homo sapiens) (UniProt P06746); assay: Inhibition of human DNA polymerase beta up to 50 uM
[19] = target: Macrophage metalloelastase (Homo sapiens, UniProt P39900); assay: Inhibition of MMP12
Mus musculus = assay: Toxicity in SCID mouse assessed as mortality at 50 mg/kg, ip bid for 5 days; type: organism-based; set-up: dose 50 mg/kg, route intraperitoneal; details: in vivo, 120 h
[20] = AUC in dog at 2 mg/kg, po; type: ADME, organism-based, Canis lupus familiaris; set-up: dose 2 mg/kg, route oral; details: plasma; summary of the method: as §3
[21] = Clearance in rhesus monkey at 2 mg/kg, iv and 4 mg/kg, po; type: ADME, organism-based, Macaca mulatta; details: in vivo; summary of the method: as §3
[22] = Intrinsic clearance in rat liver microsomes assessed per mg of protein in presence of UDPGA; type: ADME, Microsome
[23] = Cmax in rhesus monkey at 2 mg/kg, iv and 4 mg/kg, po; type: ADME, organism-based, Macaca mulatta; details: in vivo; summary of the method: as §3
[24] = Plasma protein binding in human; type: ADME, cell-free; details: read-out: PPB (converted)
[25] = Intrinsic clearance in human liver microsomes assessed per mg of protein; type: ADME, Microsome
[26] = Terminal half life in Sprague-Dawley rat at 3 mg/kg, iv and 3 mg/kg, po; type: ADME, organism-based; details: in vivo; summary of the method: as §3
[27] = Terminal half life in rhesus monkey at 2 mg/kg, iv and 4 mg/kg, po; type: ADME, organism-based, Macaca mulatta; details: in vivo; summary of the method: as §1
Homo sapiens = organism: Homo sapiens; assay: Inhibition of human DNA polymerase gamma up to 50 uM
[28] = Oral bioavailability in dog at 2 mg/kg, po; type: ADME, organism-based, Canis lupus familiaris; details: in vivo; summary of the method: as §3
Cytochrome P450 3A4 = Cytochrome P450 3A4 (Homo sapiens, UniProt P08684); assay: Inhibition of CYP3A4 up to 50 uM; type: ADME
Hepatitis C virus [29] = assay: Antiviral activity against HCV1b BK; type: functional, organism-based, Hepacivirus hominis; details: genotype 1b BK
[30] = target: Protein kinase C alpha type (Homo sapiens, UniProt P17252); assay: Inhibition of PKCalpha
[31] = Plasma concentration in HCV1b infected humanized uPA+/+-SCID mouse at 50 mg/kg, ip bid for 4 days measured 12 hrs after last post dose; type: ADME, organism-based; set-up: dose 50 mg/kg, route intraperitoneal; summary of the method: as §4
[32] = Intrinsic clearance in dog liver microsomes assessed per mg of protein; type: ADME, Canis lupus familiaris, Microsome

Sequence of Macrophage metalloelastase (P39900 whole entry): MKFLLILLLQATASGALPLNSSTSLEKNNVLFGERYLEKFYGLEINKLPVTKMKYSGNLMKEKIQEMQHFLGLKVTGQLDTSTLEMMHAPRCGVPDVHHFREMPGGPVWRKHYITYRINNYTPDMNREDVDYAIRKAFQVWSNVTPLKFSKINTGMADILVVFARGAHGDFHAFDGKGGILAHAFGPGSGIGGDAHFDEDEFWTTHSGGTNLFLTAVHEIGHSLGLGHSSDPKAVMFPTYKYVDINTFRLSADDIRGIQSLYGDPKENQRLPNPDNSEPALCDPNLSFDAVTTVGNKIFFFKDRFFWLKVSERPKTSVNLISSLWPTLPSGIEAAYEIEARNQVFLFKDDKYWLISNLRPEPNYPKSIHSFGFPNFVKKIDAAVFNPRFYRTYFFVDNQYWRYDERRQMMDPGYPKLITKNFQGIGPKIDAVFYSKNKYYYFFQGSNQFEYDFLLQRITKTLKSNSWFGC
Sequence of Cytochrome P450 3A4 (P08684 whole entry): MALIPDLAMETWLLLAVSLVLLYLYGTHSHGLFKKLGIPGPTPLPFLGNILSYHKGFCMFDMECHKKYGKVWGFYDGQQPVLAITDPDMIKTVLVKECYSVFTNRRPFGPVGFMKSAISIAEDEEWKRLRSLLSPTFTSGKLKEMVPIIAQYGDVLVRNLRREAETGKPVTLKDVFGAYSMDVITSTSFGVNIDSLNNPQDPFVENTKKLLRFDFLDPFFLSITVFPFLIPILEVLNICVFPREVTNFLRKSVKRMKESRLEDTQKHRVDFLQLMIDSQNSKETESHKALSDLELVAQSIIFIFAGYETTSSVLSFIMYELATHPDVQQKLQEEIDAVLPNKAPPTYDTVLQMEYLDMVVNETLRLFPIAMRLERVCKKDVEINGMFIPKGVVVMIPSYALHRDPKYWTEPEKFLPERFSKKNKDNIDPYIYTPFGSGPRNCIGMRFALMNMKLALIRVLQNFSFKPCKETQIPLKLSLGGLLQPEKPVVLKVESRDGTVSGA

Q: Which fraction unbound [1] does the source give for CN(C)CCN(C)[C@H]1COc2ccccc2-c2c(C3CCCCC3)c3ccc(C(=O)O)cc3n2C1 [MK-3281] here?
A: 0.03

Q: What about the EC50 (Hepatitis C virus [2]) of the same molecule?
A: 2020 nM

Q: And the fraction unbound [3]?
A: 0.027

Q: And the AUC [4]?
A: 2.4 µM·h

Q: What about the half-life [5] of the same molecule?
A: 6.1 h

Q: And the microsomal CLint [6]?
A: < 4 µL/min/mg

Q: What about the “fold change (FC)” value (Hepatitis C virus [7]) of the same molecule?
A: 3.13

Q: What about the “fold change (FC)” value (Hepatitis C virus [8]) of the same molecule?
A: -3.94

Q: What about the Cmax [9] of the same molecule?
A: 1000 nM

Q: And the Vd [10]?
A: 2.6 L/kg

Q: What about the EC50 (Hepatitis C virus [11]) of the same molecule?
A: 110 nM

Q: What about the “inhibition (INH)” value [12] of the same molecule?
A: Not Active

Q: And the Vd [13]?
A: 3.7 L/kg

Q: What about the concentration at 12 h [14] of the same molecule?
A: 670 nM

Q: What about the concentration at 12 h [15] of the same molecule?
A: 3600 nM

Q: What about the Vd [16] of the same molecule?
A: 2.2 L/kg

Q: What about the clearance [17] of the same molecule?
A: 7 mL/min/kg

Q: And the inhibition [18]?
A: inactive

Q: And the IC50 [19]?
A: 8300 nM

Q: And the Activity (Mus musculus)?
A: Non-toxic

Q: What about the AUC [20] of the same molecule?
A: 8.6 µM·h

Q: And the clearance [21]?
A: 7 mL/min/kg

Q: What about the microsomal CLint [22] of the same molecule?
A: < 4 µL/min/mg

Q: What about the Cmax [23] of the same molecule?
A: 800 nM

Q: What about the fraction unbound [24] of the same molecule?
A: 0.031

Q: What about the microsomal CLint [25] of the same molecule?
A: 7 µL/min/mg

Q: What about the half-life [26] of the same molecule?
A: 3.4 h

Q: What about the half-life [27] of the same molecule?
A: 5.7 h

Q: What about the inhibition (Homo sapiens) of the same molecule?
A: inactive

Q: What about the bioavailability [28] of the same molecule?
A: 78%

Q: And the “inhibition (INH)” value (Cytochrome P450 3A4)?
A: Not Active

Q: And the EC50 (Hepatitis C virus [29])?
A: 9 nM

Q: And the IC50 [30]?
A: 59000 nM

Q: What about the concentration at 12 h [31] of the same molecule?
A: 2600 nM

Q: And the microsomal CLint [32]?
A: 3 µL/min/mg
